Compounds with a hit are over-represented: about 5.1% of the library has one in this group of screens.
STAT3 inh = STAT3 signaling inhibition; AID 862; U3A cells, IL-6 STAT3-luciferase reporter, luminescence; host cell line lacks STAT1; actives 0.89% (n = 190,000); inhibition, % at 5.5 µM;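 active means inhibition above the mean inhibition across all screened compounds plus 3 SD, cut at about 44% in these data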
STAT1 activator = STAT1 signaling activation; NIH 3T3 STAT1-luciferase reporter, IFN-gamma, luminescence; 100% = IFN-gamma alone, no compound; activation (% of control), % at 5.5 µM; actives 2.6% (n = 200,000); AID 932;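 active means activation above the screen-wide mean activation plus 3 SD, cut at about 130% in these data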
STAT3 activator = activators of IL-6 induced STAT3 signaling. U3A cells, IL-6 STAT3-luciferase reporter, luminescence; 100% = signal with IL-6 EC80 alone. activation (% of control), % at 5.6 µM. actives 0.91% (n = 190,000). AID 871;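 active means activation above the screen-wide mean of compound activation plus 3 SD, cut at about 130% in these data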
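Material: human STAT1-deficient U3A cells with stable STAT3-luciferase reporter / Probe or stimulus: IL-6 stimulus at 33 ng/mL final / Schedule: 1 h compound pre-exposure, 6 h IL-6 stimulation, 37 °C / Technique: luminescence / Read-out basis: percent of IL-6-only median luminescence / Control set: IL-6-only high control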
STAT1 blocker = reduces IFN-gamma driven STAT1 reporter signal; NIH 3T3 STAT1-luciferase reporter, luminescence; inhibition, % at 5.5 µM; actives 0.35% (n = 200,000); AID 920;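 active means inhibition above a set limit, the mean inhibition across all tested compounds plus 3 SD, cut at about 34% in these data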
APP 5'UTR act = activates APP 5'UTR luciferase reporter; activation, % at 2 µM; actives 1% (n = 190,000); SH-SY5Y APP 5'UTR luciferase reporter, luminescence; zero percent = DMSO vehicle wells; AID 1276;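 active means activation above a set limit, based on mean plus 3 SD of controls, cut at about 140% in these data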
NF-kB expr up = compounds increasing NF-kB expression in human neuronal cells; actives 1.6% (n = 190,000); NF-kB reporter expression; hits give high values; fold change at 12.5 µM; AID 1239; in the data active means fold change above about 3.3
Each line names hits and unclear results; the compound was inactive in the other large screens.

O=C(O)/C=C\C(=O)N1CCc2ccccc21	none
Cc1ccc([N+](=O)[O-])cc1-c1ccc(/C=C(\C#N)c2[nH]nc(N)c2C#N)o1	STAT1 activator 140
CCCn1c(NC(=O)c2ccc(Br)cc2)nc2ccccc21	STAT3 activator 133.8
COc1cccc(CNC(=O)C2CCCN(S(=O)(=O)c3cnc[nH]3)C2)c1 (centres undefined)	none
O=c1cccc2n1Cc1cc3ccccc3nc1-2	STAT1 activator 135
Oc1ccc(/C=N/Nc2ccccc2)cc1	none
Cc1ccc(C(=O)Cn2ncsc2=N)cc1	STAT1 activator 130
COc1ccccc1-n1cc(C(=O)NCC(=O)N2CCN(c3ccccc3)CC2)c2ccccc2c1=O	STAT1 activator 136
CC1CCN(c2nc3ccc(C(=O)N4CCN(Cc5ccccc5)CC4)cc3s2)CC1	STAT1 activator 130
Clc1ccc(SCc2cn3ccccc3n2)cc1	STAT1 activator 133
COc1ccc2cnn(CCOc3ccccc3)c(=O)c2c1OC	STAT1 activator 146, APP 5'UTR act 176, NF-kB expr up 3.6
O=C(Nc1cc(C(F)(F)F)ccc1N1CCOCC1)c1cccs1	none
COc1ccc(-c2cn3c(C)c(C(=O)N4CCCc5ccccc54)sc3n2)cc1	none (no result: NF-kB expr up)
CCC(=O)Nc1cccc(-c2nnc(SCC(=O)c3ccccc3)n2C)c1	STAT1 activator 148.5
Cc1c(/C(O)=C2/C(=O)C(=O)N(Cc3cccnc3)C2c2cccs2)cnn1-c1ccccc1 (centres undefined)	STAT1 activator 141.0, APP 5'UTR act 141.1
CC(=O)Nc1ccc(NCN2C(=O)[C@@H]3[C@H]4CC[C@H](C4)[C@@H]3C2=O)cc1	none
CC1CCCCN1CC(=O)Nc1sc2c(c1C#N)CCC2 (centres undefined)	none
O=C(/C=C/c1ccc2c(c1)OCO2)c1ccc[nH]1	APP 5'UTR act 188
Oc1c(CN2CCOCC2)cc(COCc2ccccc2)c2cccnc12	NF-kB expr up 4.2
CCOc1cc(/C=N/N=C2/NC(=O)C(CC(=O)O)S2)ccc1OCc1ccc(Cl)cc1Cl (centres undefined)	none
COc1cc(C(=O)/C=C/Nc2ccc(NC(C)=O)cc2)cc(OC)c1OC	none
C=CCSc1n[nH]c(-c2ccc(OCCCC)cc2)n1	none
Cc1ccc(N=Cc2nc(-c3ccco3)oc2O)cc1	STAT1 activator 141, NF-kB expr up 3.5
Cc1cc2n(n1)C(c1c[nH]c3ccccc13)Nc1ccccc1-2 (centres undefined)	STAT3 activator 138.7
CC(=O)OCC(=O)[C@@]1(O)CC[C@H]2[C@@H]3CCC4=CC(=O)CC[C@]4(C)[C@H]3[C@@H](O)C[C@@]21C	none
FC(F)(F)c1ccccc1NC1=NCCC1	none
CN(C)C(=O)c1nc2ccccc2s1	none
Cn1c(-c2sc(=S)n(-c3ccccc3)c2N)nc2ccccc21	STAT3 activator 133
O=C(COc1ccc([N+](=O)[O-])cc1)Nc1ccc2c(c1)OCO2	none
N#C/C(=C\c1ccc(N2CCCCC2)o1)C(=O)Nc1cccc(Br)c1	STAT1 activator 160, APP 5'UTR act 170
Cc1ccc(Nc2nc(N)nc(CC#N)n2)cc1	STAT1 activator 136.9
CCOc1cc(/C=N/NC(=O)CNc2cccc(C)c2)ccc1OC(=O)c1ccccc1	none
CC1CC(CN)CC(CO)C1 (centres undefined)	none
COc1cc(S(=O)(=O)Nc2ccc3cn[nH]c3c2)ccc1Cl	none
COC(=O)c1ccc(C(=O)OCc2nc3cc4ccccc4cc3[nH]2)cc1	none
COc1ccc(/C=N/NC(=O)Nc2nonc2N)cc1	STAT1 activator 130
c1cc(-c2noc(CC3CCCCC3)n2)ccn1	none
CC(NS(=O)(=O)c1cccc(Cl)c1)C(=O)Nc1ccc(-c2nc3ccccc3s2)cc1 (centres undefined)	none
Cc1ccc(NC(=O)c2c(O)c3ccccc3n(C)c2=O)nc1	STAT3 activator 135
O=S(=O)(c1ccc(Cl)cc1)N1CCN(C(=S)Nc2ccc(F)c(Cl)c2)CC1	none
COc1ccc(C(=S)Nc2ccc(N(C)C)cc2)cc1	APP 5'UTR act 170, NF-kB expr up 5.4
CC(=O)Oc1cccc(N2C(=O)c3ccc(C(=O)O)cc3C2=O)c1	none
CN(C)C(=O)c1ccc(COc2ccccc2Br)o1	STAT1 activator 132
C(=C\c1nc(-c2cccnc2)no1)/c1ccccc1	STAT1 activator 145
CN(/N=C/c1cccnc1)c1cnc2ccccc2n1	STAT1 activator 172.4, STAT3 activator 151.5, APP 5'UTR act 170.4
COc1cccc(CN=C2Nc3ccccc3CS2)c1	STAT1 activator 147, NF-kB expr up 3.9
CCN1/C(=C\C=C(C(C)=O)C(C)=O)Sc2ccccc21	none
CCCc1cc(C(=O)NNC(=S)Nc2cccc(C)c2)cs1	STAT1 activator 142
CCNc1nc(N2CCCC2)nc(N2CCCC2)n1	none
Cc1cccnc1NC(=O)c1c(O)c2ccccc2n(C)c1=O	STAT3 activator 133
O=C(N/N=C/C(Cl)=C/c1ccccc1)c1ccncc1	none
Nc1cccc(-c2nc3cc(S(=O)(=O)c4ccc5oc(-c6cccc(N)c6)nc5c4)ccc3o2)c1	none
Cc1cc2nc(-c3ccc(SCc4ccccn4)nc3)[nH]c2cc1C	STAT1 activator 135
C/C(=N\NC(=O)c1ccc(N/N=C(\C)c2ccncc2)cc1)c1ccncc1	none
COCCN(CC(=O)NC1CCCCC1)C(=O)CCCC(=O)Nc1ccccn1	none
COc1ccc(Oc2nccc(-c3ccccc3)c2C#N)cc1	STAT1 activator 129
CCN(CC)c1ccc(/C=N/NC(=S)NC)c(O)c1	NF-kB expr up 5.9
CCn1cc(Cl)c(C(=O)Nc2ccc3c(c2)OCCO3)n1	APP 5'UTR act 137, NF-kB expr up 4.1
O=[N+]([O-])c1ccc(Oc2ccc(C(F)(F)F)cn2)cc1	STAT1 activator 142
Cc1ccc(S(=O)(=O)N(C)C)cc1NC(=O)CCc1c[nH]c2ccccc12	none
Brc1ccc(-c2csc(/N=C/N3CCCC3)n2)cc1	STAT1 activator 131.5
COc1ccc(C2CC(=O)Oc3c2c(=O)n(C)c2ccccc32)c(OC)c1OC (centres undefined)	none
CC1=NN(c2ccc(F)cc2)C(=O)C1C(c1cccc(O)c1)c1c(C)[nH]n(-c2ccc(F)cc2)c1=O (centres undefined)	STAT3 activator 153.0
COc1ccc(-n2ncc3c(NCc4ccccn4)ncnc32)cc1	none
O=C(CSc1nc2ccccc2o1)Nc1nc(-c2ccccc2)cs1	STAT1 activator 147
CCC(=O)NC(=S)Nc1ccc(-c2nc3ccccc3s2)cc1	STAT1 activator 142
CC(=O)c1cccc(NC(=S)NC(=O)c2ccccc2C)c1	none
CCc1ccc(Oc2cc(C)nc(N)n2)cc1	STAT1 activator 131.9, NF-kB expr up 3.31
CC1CCc2c(sc3ncn(CCO)c(=O)c23)C1 (centres undefined)	STAT1 activator 138
CCc1ccc2c(c1)c1nnc(NN)nc1n2CC	none

High-throughput results: PubChem, several laboratories
